# Laboratory results published in ChEMBL document CHEMBL4385631, “Small molecule inhibition of microRNA-21 expression reduces cell viability and microtumor formation” (Bioorg Med Chem, 2019).
# Activity calls are given as the source filed them. No cut-off for these calls is given here.
# Tests used:
# [1] = system: microRNA 21; assay: Inhibition of miR-21 RNA (unknown origin) in HeLa cells harboring luciferase gene assessed as increase in luminescence at 10 uM after 48 hrs by Bright-glo luciferase assay relative to DMSO; format: cell-based
# In short: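 HeLa-miR21-Luc stable reporter cells treated at 10 µM for 48 h. Luminescence normalized to cell viability and expressed as fold change over DMSO control. Mean ± SD of at least three independent experiments.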
# [2] = target: microRNA 21; assay: Inhibition of miR-21 RNA (unknown origin) in HeLa cells harboring luciferase gene after 48 hrs by Bright-glo luciferase assay; format: cell-based
# In short: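 HeLa-miR21-Luc stable reporter cells treated across a concentration range, then Bright-Glo assay. Luciferase signal normalized first to cell viability, then to DMSO. Three independent experiments; EC50 from nonlinear regression fit.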
# [3] = system: HeLa; assay: Effect on non-miRNA pathway in human HeLa cells harboring psi-check empty vector assessed as increase in luminescence at 10 uM after 48 hrs by dual luciferase assay relative to control; format: functional
# In short: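 HeLa cells transfected with psiCHECK-empty reporter (sequence not targeted by any known miRNA), then treated at 10 µM for 48 h. Dual luciferase assay; firefly signal normalized to Renilla, then to DMSO. Three independent experiments, mean ± SD; unpaired t-test.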
# [4] = target: Luciferin 4-monooxygenase (Photinus pyralis) (UniProt P08659); assay: Inhibition of recombinant firefly luciferase activity assessed as reduction in luminescence at 10 uM by Bright-glo luciferase assay relative to control
# Chain of Luciferin 4-monooxygenase (Photinus pyralis) (P08659 whole entry): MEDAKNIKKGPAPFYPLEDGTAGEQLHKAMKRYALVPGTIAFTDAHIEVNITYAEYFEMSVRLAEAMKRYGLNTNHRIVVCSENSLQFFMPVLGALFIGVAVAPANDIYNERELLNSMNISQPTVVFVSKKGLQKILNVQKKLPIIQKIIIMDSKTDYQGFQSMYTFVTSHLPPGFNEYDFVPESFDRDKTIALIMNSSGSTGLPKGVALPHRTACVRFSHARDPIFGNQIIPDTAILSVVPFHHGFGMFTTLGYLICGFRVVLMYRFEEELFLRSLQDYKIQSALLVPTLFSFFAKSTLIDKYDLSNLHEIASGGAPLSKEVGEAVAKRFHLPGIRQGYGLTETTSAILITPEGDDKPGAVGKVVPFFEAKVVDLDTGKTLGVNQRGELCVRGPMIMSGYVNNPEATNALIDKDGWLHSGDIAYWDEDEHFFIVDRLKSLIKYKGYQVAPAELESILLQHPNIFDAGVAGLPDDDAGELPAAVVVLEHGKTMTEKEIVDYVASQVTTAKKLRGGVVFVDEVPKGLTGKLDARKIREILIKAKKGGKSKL
# [5] = system: microRNA 122; assay: Inhibition of miR-122 RNA (unknown origin) in HuH7 cells harboring luciferase gene assessed as increase in luminescence at 10 uM after 48 hrs by dual luciferase assay relative to control; format: cell-based
# In short: (§1)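 Huh7-miR122 stable reporter cells treated at 10 µM for 48 h; known miR-122 inhibitor as positive control. Dual luciferase assay; Renilla signal normalized to firefly, then to DMSO. Three independent experiments, mean ± SD; unpaired t-test.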
# [6] = system: HeLa; assay: Induction of apoptosis in human HeLa cells assessed as increase in caspase 3/7 activity at 10 uM after 24 hrs by caspase3/7 activity assay; format: functional
# In short: (§2)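 HeLa cells treated for 24 h, then caspase-3/7 activity assay.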
# [7] = system: microRNA 21; assay: Inhibition of pri-miR-21 RNA in human HeLa cells assessed as decrease in pri-miR-21 RNA level at 10 uM after 48 hrs by RT-qPCR method relative to control; format: cell-based
# In short: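 HeLa cells treated at 10 µM for 48 h; primary miR-21 levels measured by RT-qPCR.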
# [8] = system: HeLa; assay: Anticlonogenic activity against human HeLa cells assessed as reduction in colony formation after 2 weeks by crystal violet staining based microscopic method; format: functional, cell-based; conditions: 336 h
# In short: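 HeLa cells suspended in low-melt agarose and exposed to a dilution series of compound for two weeks at 37 °C, then imaged.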
# [9] = system: microRNA 122; assay: Inhibition of miR-122 RNA (unknown origin) in HuH7 cells harboring luciferase gene assessed as reduction in luminescence at 10 uM after 48 hrs by dual luciferase assay relative to control; format: cell-based; in short: as §1
# [10] = system: microRNA 21; assay: Inhibition of miR-21 RNA in human A549 cells assessed as reduction in matured miR-21 RNA at 10 uM after 48 hrs by RT-qPCR analysis relative to control
# [11] = system: microRNA 21; assay: Inhibition of miR-21 RNA in human SKOV3 cells assessed as reduction in matured miR-21 RNA at 10 uM after 48 hrs by RT-qPCR analysis relative to control
# [12] = system: HeLa; assay: Antiproliferative activity against human HeLa cells cell viability after 72 hrs by XTT assay; format: functional, cell-based
# In short: (§3)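 Cells treated with a serial dilution of compound for 72 h; viability read by XTT assay.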
# [13] = system: HeLa; assay: Induction of apoptosis in human HeLa cells assessed as increase in caspase 3/7 activity at 50 uM after 24 hrs by caspase3/7 activity assay relative to control; format: functional; in short: as §2
# [14] = system: microRNA 21; assay: Inhibition of miR-21 RNA in human HeLa cells assessed as reduction in matured miR-21 RNA at 10 uM after 48 hrs by RT-qPCR analysis relative to control
# [15] = system: microRNA 21; assay: Inhibition of miR-21 RNA promoter (unknown origin) in HeLa cells expressing pGL4-miR21p assessed as decrease in miR-21 RNA promoter activity at 10 uM preincubated for 48 hrs followed by pGL4-miR21p transfection after 24 hrs by Bright-glo luciferase assay relative to DMSO; format: cell-based
# [16] = system: microRNA 21; assay: Binding affinity to pre-miR-21 RNA (unknown origin) assessed as melting temperature by UV spectroscopic analysis (reference value: 56 degC); format: nucleic-acid assay
# [17] = system: HEK293; assay: Antiproliferative activity against human HEK293 cells cell viability after 72 hrs by XTT assay; format: cell-based; conditions: hek293, 72 h; in short: as §3
# [18] = target: Luciferin 4-monooxygenase (Photinus pyralis) (UniProt P08659); assay: Inhibition of recombinant firefly luciferase activity assessed as reduction in luminescence at 10 uM by Bright-glo luciferase assay
Compound,fold change (FC) [1],also measured
COc1ccc(OCC(=O)Nc2ccc(-c3nc4cc(F)ccc4o3)cc2)cc1,2.14,–
C#CCN(C(=O)COc1ccc(OC)cc1)c1ccc(-c2nc3cc(Cl)ccc3o2)cc1,1.61,–
O=C(COc1ccccc1)Nc1ccc(-c2nc3ccc(Cl)cc3o2)cc1,2.65,–
COc1ccc(SCC(=O)Nc2ccc(-c3nc4cc(Cl)ccc4o3)cc2)cc1,2.64,–
COc1ccc(OCC(=O)Nc2ccc(-c3nc4cc(Cl)ccc4[nH]3)cc2)cc1,1.6,–
COc1ccc(OCC(=O)Nc2ccc(-c3nc4cc(-c5ccccc5)ccc4o3)cc2)cc1,7.87,EC50 [2]: 3.5 µM; inhibition [2]: Dose-dependent effect; fold change (FC) [3]: 1.5 - 1.8; inhibition [4]: 27%
O=C(COc1ccccc1)Nc1ccc(-c2nc3ccccc3o2)cc1,1.47,–
O=C(COc1ccccc1)Nc1ccc(-c2nc3ccccc3s2)cc1,1.68,–
O=C(COc1ccccc1I)Nc1ccc(-c2nc3ccccc3o2)cc1,1.53,–
N#Cc1ccc(OCC(=O)Nc2ccc(-c3nc4cc(Cl)ccc4o3)cc2)cc1,2.08,–
COc1ccc(OC(=O)Nc2ccc(-c3nc4cc(Cl)ccc4o3)cc2)cc1,3.48,–
COc1ccc(OCC(=O)Nc2ccc(-c3nc4ncccc4o3)cc2)cc1,2.25,–
COc1ccc(OCC(=O)Nc2ccc(-c3nc4cc(Br)ccc4o3)cc2)cc1,6.19,EC50 [2]: 6.4 µM; inhibition [2]: Dose-dependent effect; fold change (FC) [3]: 1.5 - 1.8; inhibition [4]: 38%
COc1ccc(OCC(=O)Nc2ccc(-c3nc4ccccc4s3)cc2)cc1,1.56,–
COc1ccc(OCC(=O)Nc2cccc(-c3nc4ccccc4o3)c2)cc1,4.73,–
O=S(=O)(c1ccc2c(c1)CCCN2)N1CCC[C@H]2CCCC[C@@H]21,–,fold change (FC) [5]: > 3.5
O=C(COc1ccccc1)Nc1ccc(-c2nc3cc(F)ccc3o2)cc1,1.58,–
COc1ccc(OCC(=O)Nc2ccc(-c3nc4cc(Cl)ccc4o3)cc2)cc1,4.87,Activity [6]: 50%; inhibition [7]: 79%; EC50 [8]: 7.3 µM; fold change (FC) [9]: 0.2; inhibition [10]: 33%; inhibition [11]: 31%; IC50 [12]: > 50 µM; EC50 [2]: 6.7 µM; inhibition [2]: Dose-dependent effect; fold change (FC) [13]: 2; inhibition [14]: 57%; inhibition [15]: 78%; Tm [16]: 56.2 °C; Activity [17]: Non-Toxic; Activity [3]: inactive; inhibition [4]: inactive
O=C(COc1ccccc1I)Nc1ccc(-c2nc3ccccc3s2)cc1,1.55,–

Compound,fold change (FC) [1],also measured
COc1ccc(OCC(=O)N(C)c2ccc(-c3nc4cc(Cl)ccc4o3)cc2)cc1,0.88,–
COc1ccc(NCC(=O)Nc2ccc(-c3nc4cc(Cl)ccc4o3)cc2)cc1,0.14,–
O=C(Nc1ccc(-c2nc3cc(Cl)ccc3o2)cc1)Oc1ccccc1,3.86,–
O=C(COc1ccc([N+](=O)[O-])cc1)Nc1ccc(-c2nc3cc(Cl)ccc3o2)cc1,3.58,–
O=C(COc1ccc(-c2ccccc2)cc1)Nc1ccc(-c2nc3cc(Cl)ccc3o2)cc1,2.64,–
COc1ccc(OCC(=O)Nc2nc3ccc(-c4nc5cc(Cl)ccc5o4)cc3s2)cc1,0.03,–
COc1ccc(OCC(=O)Nc2cccc(-c3nc4cc(Cl)ccc4o3)c2)cc1,3.19,–
O=C(COc1ccccc1)Nc1ccc2cc(-c3nc4cc(Cl)ccc4o3)ccc2c1,1.3,–
O=C(COc1ccccc1)Nc1ccc(-c2nc3cc(Cl)ccc3o2)cc1,2.87,–
O=C(COc1ccccc1)Nc1ccc(-c2nc3cc(Cl)ccc3[nH]2)cc1,0.41,–
COc1ccc(OCC(=O)Nc2ccc(-c3nc4ccc(Cl)cc4o3)cc2)cc1,3.32,–
COc1cccc(OCC(=O)Nc2ccc(-c3nc4cc(Cl)ccc4o3)cc2)c1,5.37,EC50 [2]: 4.7 µM; inhibition [2]: Dose-dependent effect; fold change (FC) [3]: 1.5 - 1.8; inhibition [4]: 44%
O=C(COc1ccccc1)Nc1cccc(-c2nc3cc(Cl)ccc3o2)c1,2.14,–
Cc1cc(OCC(=O)Nc2ccc(-c3nc4cc(Cl)ccc4o3)cc2)ccc1C(C)C,2.23,–
COc1ccc(OCC(=O)Nc2ccc(-c3nc4ccccc4o3)cc2)cc1,0.27,–
O=C(COc1ccccc1)Nc1cccc(-c2nc3ccccc3o2)c1,1.75,–
O=C(O)c1cccc(-c2noc(-c3ccccc3F)n2)c1 [ATALUREN],–,inhibition [18]: 94%; fold change (FC) [3]: 1.5 - 1.8
O=C(COc1ccc(F)cc1)Nc1ccc(-c2nc3cc(Cl)ccc3o2)cc1,2.86,–
